Experimental data as given in ChEMBL document CHEMBL2146408, “Primary amino acid derivatives: compounds with anticonvulsant and neuropathic pain protection activities” (J Med Chem, 2011).
Activity calls are given as the source filed them. The calls are words filed in the database; no cut-off is given here.

Key:
Mus musculus [1] = experiment: Anticonvulsant activity in ip dosed CF1 mouse assessed as protection against maximal electroshock-induced seizure after 30 mins; format: functional; details: 0.5 h
Outline: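 Adult male albino CF-1 (Carworth Farms No. 1) mice dosed ip under the NINDS ASP; maximal electroshock seizure test. For compounds with sufficient activity, a dose-response curve was run at the time of peak effect (hours).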

[2] = Neurotoxicity in ip dosed NMRI mouse assessed as minimal motor impairment after 30 mins; format: toxicity, organism-based; details: in vivo
Outline: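 Adult male NMRI mice dosed ip at UCB Pharma. Neurological toxicity was scored on the rotorod test 30 min after dosing.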

Mus musculus [3] = experiment: Anticonvulsant activity in NMRI mouse assessed as protection against subcutaneous pentylenetetrazol-induced seizure at 30 to 300 mg/kg, ip after 0.5 to 4 hrs; format: functional, organism-based
Rattus norvegicus [4] = experiment: Anticonvulsant activity in po dosed Sprague-Dawley rat assessed as protection against maximal electroshock-induced seizure after 30 mins; format: functional; details: 0.5 h
[5] = Neurotoxicity in po dosed Sprague-Dawley rat assessed as minimal motor impairment after 30 mins by rotorod test; format: toxicity, organism-based; details: in vivo
Mus musculus [6] = experiment: Anticonvulsant activity in ip dosed NMRI mouse assessed as protection against maximal electroshock-induced seizure after 30 mins; format: functional; details: 0.5 h
Outline: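 Adult male NMRI mice dosed ip (UCB Pharma). MES test run per the Klitgaard procedure. […] Single-dose runs report the percentage of animals protected.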

Mus musculus [7] = species: Mus musculus; experiment: Protective index, ratio of TD50 for CF1 mouse to ED50 for CF1 mouse by maximal electroshock seizure test; format: functional
Outline: (§1)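 Protective index computed as rotorod (mice) or behavioral (rats) TD50 divided by MES ED50, both in mg/kg in the same species and route.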

Mus musculus [8] = species: Mus musculus; experiment: Protective index, ratio of TD50 for NMRI mouse to ED50 for NMRI mouse formalin-induced neuropathic pain model; format: functional
Rattus norvegicus [9] = species: Rattus norvegicus; experiment: Protective index, ratio of TD50 for Sprague-Dawley rat to ED50 for Sprague-Dawley rat by maximal electroshock seizure test; format: functional; outline: as §1
Mus musculus [10] = experiment: Antinociceptive activity in ip dosed NMRI mouse assessed as inhibition of formalin-induced neuropathic pain after 30 mins; format: functional; details: 0.5 h
Outline: (§2)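 NMRI mice dosed ip at UCB Pharma, then tested in the formalin model of neuropathic pain. ED50 in mg/kg read 30 min after administration. Single-dose runs report the percentage protected.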

Mus musculus [11] = experiment: Anticonvulsant activity in ip dosed NMRI mouse assessed as protection against 6 Hz psychomotor seizure after 30 mins; format: functional; details: 0.5 h; for minimal effective dose: read-out: MED
Outline: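 Adult male NMRI mice dosed ip (UCB Pharma). 6 Hz psychomotor seizure model at 44 mA, per Kaminski and co-workers.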

Mus musculus [12] = experiment: Antinociceptive activity in NMRI mouse assessed as inhibition of formalin-induced neuropathic pain at 68 mg/kg, ip after 30 mins; format: functional; parameters: scale not given: the % may be the effect or the level left; details: route intraperitoneal; outline: as §2
[13] = Neurotoxicity in ip dosed CF1 mouse assessed as minimal motor impairment after 30 mins; format: toxicity, organism-based; details: in vivo
Mus musculus [14] = experiment: Antinociceptive activity in NMRI mouse assessed as inhibition of formalin-induced neuropathic pain at 75 mg/kg, ip after 30 mins; format: functional; parameters: scale not given: the % may be the effect or the level left; details: route intraperitoneal; outline: as §2
Mus musculus [15] = experiment: Antinociceptive activity in NMRI mouse assessed as inhibition of formalin-induced neuropathic pain at 25 mg/kg, ip after 30 mins; format: functional, organism-based; parameters: dose 25 mg/kg; outline: as §2
Mus musculus [16] = experiment: Antinociceptive activity in NMRI mouse assessed as inhibition of formalin-induced neuropathic pain at 79 mg/kg, ip after 30 mins; format: functional; parameters: scale not given: the % may be the effect or the level left; details: route intraperitoneal; outline: as §2

Compound CC(=O)NC(C(=O)NCc1ccccc1)c1ccsc1 (racemic) has an ED50 (Mus musculus [1]) of 88 mg/kg.

In the case of CC(=O)N[C@H](C)C(=O)NCc1ccccc1, the TD50 at 0.5 h [2] is reported as 210 mg/kg.

For CC(C)(C)[C@H](N)C(=O)NCc1ccccc1, the TD50 at 0.5 h [2] was 100 mg/kg, the Activity (Mus musculus [3]) was “inactive” and the ED50 (Rattus norvegicus [4]) was greater than 30 mg/kg. It also gave a TD50 at 0.5 h [5] greater than 30 mg/kg.

CC(=O)NC(CN(C)C)C(=O)NCc1ccccc1 (racemic) showed an ED50 (Mus musculus [1]) of less than 30 mg/kg and a TD50 at 0.5 h [2] of less than 100 mg/kg.

CC(=O)N[C@H](CO)C(=O)NCc1ccccc1 showed a TD50 at 0.5 h [2] greater than 500 mg/kg.

For CC(C)[C@@H](N)C(=O)NCc1ccccc1, the minimal effective dose (Mus musculus [6]; read-out: MED) was 16 mg/kg, the “Ratio TD50/ED50” value (Mus musculus [7]) was 4.7 and the “Ratio TD50/ED50” value (Mus musculus [8]) was 2.4. For the same compound, the Activity (Mus musculus [3]) was “inactive” and the TD50 at 0.5 h [5] was greater than 500 mg/kg.

COC[C@H](NC(C)=O)C(=O)NCc1ccccc1 gave a TD50 at 0.5 h [2] greater than 300 mg/kg.

In the case of C[C@@H](N)C(=O)NCc1ccccc1, the TD50 at 0.5 h [2] is reported as less than 100 mg/kg, the Activity (Mus musculus [3]) is reported as “inactive” and the ED50 (Rattus norvegicus [4]) is reported as 19 mg/kg. For the same compound, the TD50 at 0.5 h [5] was greater than 30 mg/kg and the “Ratio TD50/ED50” value (Rattus norvegicus [9]) was greater than 1.5.

In the case of CC(=O)NC(C(=O)NCc1ccccc1)c1ccccc1 (racemic), the ED50 (Mus musculus [1]) is reported as 20 mg/kg.

Compound CCC[C@H](N)C(=O)NCc1ccccc1 has an ED50 (Mus musculus [10]) of 100 mg/kg, an ED50 (Mus musculus [6]) greater than 37 mg/kg and an ED50 (Mus musculus [11]) greater than 210 mg/kg.

Compound CCCC(N)C(=O)NCc1ccccc1 (racemic) has an ED50 (Mus musculus [6]) of 39 mg/kg, a minimal effective dose (Mus musculus [11]) of 120 mg/kg and an Activity (Mus musculus [12]) of 17%.

In the case of NC(CO)C(=O)NCc1ccccc1 (racemic), the ED50 (Mus musculus [10]) is reported as greater than 62 mg/kg, the ED50 (Mus musculus [6]) is reported as greater than 62 mg/kg and the ED50 (Mus musculus [11]) is reported as greater than 62 mg/kg. The TD50 at 0.5 h [13] was greater than 110 mg/kg and the “Ratio TD50/ED50” value (Mus musculus [8]) was greater than 1.8.

N[C@H](CO)C(=O)NCc1ccccc1 showed an ED50 (Mus musculus [10]) greater than 62 mg/kg, an ED50 (Mus musculus [6]) greater than 62 mg/kg and an ED50 (Mus musculus [11]) greater than 62 mg/kg. The TD50 at 0.5 h [13] was greater than 110 mg/kg.

For CCCC(NC(C)=O)C(=O)NCc1ccccc1 (racemic), the ED50 (Mus musculus [1]) was 38 mg/kg.

N[C@H](CCO)C(=O)NCc1ccccc1 showed an ED50 (Mus musculus [10]) greater than 67 mg/kg, an ED50 (Mus musculus [6]) greater than 160 mg/kg and an ED50 (Mus musculus [11]) greater than 120 mg/kg.

Compound C=CCOCC(N)C(=O)NCc1ccccc1 (racemic) has an ED50 (Mus musculus [10]) of 75 mg/kg, an ED50 (Mus musculus [6]) of 45 mg/kg and a minimal effective dose (Mus musculus [11]) of 130 mg/kg. For the same compound, the Activity (Mus musculus [14]) was 12%.

In the case of C#CCOCC(NC(C)=O)C(=O)NCc1ccccc1 (racemic), the TD50 at 0.5 h [2] is reported as 59 mg/kg.

In the case of CC(=O)NC(CN1CCOCC1)C(=O)NCc1ccccc1 (racemic), the ED50 (Mus musculus [1]) is reported as less than 100 mg/kg and the TD50 at 0.5 h [2] is reported as 300 mg/kg.

For CC(C)[C@H](N)C(=O)NCc1ccccc1, the TD50 at 0.5 h [2] was greater than 300 mg/kg and the Activity (Mus musculus [3]) was “inactive”.

In the case of N[C@@H](C(=O)NCc1ccccc1)C1CCCCC1, the ED50 (Mus musculus [6]) is reported as 28 mg/kg, the minimal effective dose (Mus musculus [11]) is reported as 140 mg/kg and the Activity (Mus musculus [15]) is reported as “inactive”. It also gave an Activity (Mus musculus [16]) of 95%.

CC(=O)NC(C)C(=O)NCc1ccccc1 (racemic) showed an ED50 (Mus musculus [1]) of 76 mg/kg and a TD50 at 0.5 h [2] of 450 mg/kg.

Compound CSCC[C@@H](N)C(=O)NCc1ccccc1 has an ED50 (Mus musculus [10]) greater than 76 mg/kg, an ED50 (Mus musculus [6]) of 75 mg/kg and a minimal effective dose (Mus musculus [11]) of 130 mg/kg.

For O=C1NC(=O)C(c2ccccc2)(c2ccccc2)N1 [PHENYTOIN], the TD50 at 0.5 h [5] was greater than 3000 mg/kg.

For CC(C)(C)[C@@H](N)C(=O)NCc1ccccc1, the Activity (Mus musculus [3]) was “inactive” and the TD50 at 0.5 h [5] was greater than 500 mg/kg.

Compound N[C@H](Cc1ccccc1)C(=O)NCc1ccccc1 has an ED50 (Mus musculus [10]) greater than 37 mg/kg, an ED50 (Mus musculus [6]) of 40 mg/kg and a minimal effective dose (Mus musculus [11]) of 81 mg/kg.

For COC[C@H](N)C(=O)NCc1ccccc1, the “Ratio TD50/ED50” value (Mus musculus [8]) was 0.5.
